Columns and labels:
[1] = tested on: Liver microsome; assay: Drug level in Sprague-Dawley rat liver microsomes treated with [14C]-rivoglitazone at 20 uM after 2 hrs by radio-HPLC/LC-MS/MS analysis in presence of NADPH-generating system and NADPH-generating system/SAM; type: ADME
How it was run: (§1)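 Pooled male liver microsomes (1 mg/ml protein; rat from 94 Sprague-Dawley, monkey from 8 cynomolgus, human from 23 donors) were incubated with [¹⁴C]rivoglitazone (20 μM). Buffer: 10 mM potassium phosphate (pH 7.4). Cofactors: NADPH-generating system (2 mM NADP⁺, 20 mM G6P, 2 U/ml G6PDH, 10 mM MgCl₂), with or without 2 mM SAM. Incubation 2 h at 37°C with shaking; controls lacked NADPH system and SAM alone. Acetonitrile stop, radio-HPLC plus LC-MS.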

[2] = biological target: T1, Cytochrome P450 1A2 (Homo sapiens, UniProt P05177); assay: Activity of human CYP1A2 expressed in microsomes isolated from baculovirus infected insect cell assessed as enzyme-mediated compound formation treated with [14C]-rivoglitazone at 20 uM after 2 hrs by radio-HPLC/LC-MS/MS analysis in presence of NADPH-generating system and NADPH-generating system/SAM; type: ADME
T1 sequence (P05177 whole entry): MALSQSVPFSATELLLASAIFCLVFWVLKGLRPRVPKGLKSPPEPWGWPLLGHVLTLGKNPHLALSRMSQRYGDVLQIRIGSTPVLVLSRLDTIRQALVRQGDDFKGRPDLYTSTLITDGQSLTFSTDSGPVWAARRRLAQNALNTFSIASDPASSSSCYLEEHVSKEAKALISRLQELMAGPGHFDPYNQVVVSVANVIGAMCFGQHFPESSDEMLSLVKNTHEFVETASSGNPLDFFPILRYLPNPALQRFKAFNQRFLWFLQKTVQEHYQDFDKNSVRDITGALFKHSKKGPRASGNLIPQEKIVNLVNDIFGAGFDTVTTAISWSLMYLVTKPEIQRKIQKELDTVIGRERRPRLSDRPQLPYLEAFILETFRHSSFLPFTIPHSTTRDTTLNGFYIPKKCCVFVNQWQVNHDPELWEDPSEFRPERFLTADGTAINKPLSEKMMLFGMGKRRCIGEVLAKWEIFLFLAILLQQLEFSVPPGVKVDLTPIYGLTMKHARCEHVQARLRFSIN
How it was run: (§2)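 Baculovirus/insect-cell microsomes expressing single human CYPs, 1 mg/ml protein, with 50 mM potassium phosphate (pH 7.4) or 100 mM Tris-HCl (pH 7.5). NADPH-generating system: 2 mM NADP⁺, 20 mM glucose 6-phosphate, 2 units/ml G6PDH, 10 mM MgCl₂. [¹⁴C]rivoglitazone at 20 μM, 2 h at 37°C with shaking. Control used insect-cell control supersomes. Stopped with acetonitrile; supernatant concentrated under nitrogen; metabolites analysed by radio-HPLC, LC-MS and LC-MS/MS.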

[3] = biological target: Cytochrome P450 2C9 (Homo sapiens, UniProt P11712); assay: Activity of human CYP2C9 expressed in microsomes isolated from baculovirus infected insect cell assessed as enzyme-mediated compound formation treated with [14C]-rivoglitazone at 20 uM after 2 hrs by radio-HPLC/LC-MS/MS analysis in presence of NADPH-generating system and NADPH-generating system/SAM; type: ADME
[4] = tested on: Plasma; assay: Drug level in po dosed monkey plasma treated with [14C]-rivoglitazone; type: ADME, organism-based, Macaca mulatta; settings: rhesus monkey, in vivo
[5] = biological target: Cytochrome P450 3A4 (Homo sapiens, UniProt P08684); assay: Activity of human CYP3A4 expressed in microsomes isolated from baculovirus infected insect cell assessed as enzyme-mediated compound formation treated with [14C]-rivoglitazone at 20 uM after 2 hrs by radio-HPLC/LC-MS/MS analysis in presence of NADPH-generating system and NADPH-generating system/SAM; type: ADME
[6] = Drug level in po dosed monkey liver microsomes treated with [14C]-rivoglitazone; type: ADME, organism-based, Macaca mulatta; settings: rhesus monkey, in vivo
[7] = biological target: T2, Cytochrome P450 2C8 (Homo sapiens, UniProt P10632); assay: Activity of human CYP2C8 expressed in microsomes isolated from baculovirus infected insect cell assessed as enzyme-mediated compound formation treated with [14C]-rivoglitazone at 20 uM after 2 hrs by radio-HPLC/LC-MS/MS analysis in presence of NADPH-generating system and NADPH-generating system/SAM; type: ADME; how it was run: as §2
T2 sequence (P10632 whole entry): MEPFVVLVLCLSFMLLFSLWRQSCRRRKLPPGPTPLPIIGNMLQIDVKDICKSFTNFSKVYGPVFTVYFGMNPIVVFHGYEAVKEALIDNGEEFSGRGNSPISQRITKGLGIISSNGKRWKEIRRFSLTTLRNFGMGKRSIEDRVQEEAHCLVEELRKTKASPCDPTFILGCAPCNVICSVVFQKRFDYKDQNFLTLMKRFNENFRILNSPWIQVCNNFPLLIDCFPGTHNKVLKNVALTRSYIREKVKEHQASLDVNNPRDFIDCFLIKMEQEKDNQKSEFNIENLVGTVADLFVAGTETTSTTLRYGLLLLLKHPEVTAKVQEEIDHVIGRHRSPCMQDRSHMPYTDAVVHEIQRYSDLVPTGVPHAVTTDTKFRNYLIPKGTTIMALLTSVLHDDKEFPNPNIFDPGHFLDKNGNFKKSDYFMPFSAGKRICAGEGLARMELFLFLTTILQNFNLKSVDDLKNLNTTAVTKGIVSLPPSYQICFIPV

[8] = biological target: Cytochrome P450 3A5 (Homo sapiens, UniProt P20815); assay: Activity of human CYP3A5 expressed in microsomes isolated from baculovirus infected insect cell assessed as enzyme-mediated compound formation treated with [14C]-rivoglitazone at 20 uM after 2 hrs by radio-HPLC/LC-MS/MS analysis in presence of NADPH-generating system and NADPH-generating system/SAM; type: ADME
How it was run: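 cDNA-expressed human CYP3A5 in baculovirus-insect-cell microsomes (1 mg/ml protein) was incubated with [¹⁴C]rivoglitazone (20 μM) in 50 mM potassium phosphate (pH 7.4) or 100 mM Tris-HCl (pH 7.5). NADPH-generating system: 2 mM NADP⁺, 20 mM glucose 6-phosphate, 2 units/ml G6PDH, 10 mM MgCl₂. Incubation ran 2 h at 37°C with shaking; insect-cell control supersomes served as control. Acetonitrile stop, supernatant concentrated, then radio-HPLC, LC-MS and LC-MS/MS.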

[9] = Drug level in po dosed monkey bile treated with [14C]-rivoglitazone; type: ADME, organism-based, Macaca mulatta; settings: rhesus monkey, in vivo
[10] = Retention time of the compound by LC-MS/MS analysis; type: physicochemical
How it was run: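 LC-MS/MS used a YMC-Pack ODS-A column (1.5 × 150 mm, 5 μm) at 30°C, 0.1 ml/min. Mobile phase was water and acetonitrile, each with 0.01% TFA. Gradient: 12→60% B over 30 min, →90% B over 5 min, hold 5 min. Detection was UV 220 nm with positive ESI Q-TOF (capillary 3300 V, cone 45 V), collision energy 20 eV and xenon as collision gas.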

[11] = tested on: Hepatocyte; assay: Drug level in rat hepatocytes treated with [14C]-rivoglitazone at 30 uM after 3 hrs by radio-HPLC/LC-MS/MS analysis in presence of NADPH-generating system and NADPH-generating system/SAM; type: ADME, cell-based
[12] = biological target: Cytochrome P450 2D6 (Homo sapiens, UniProt P10635); assay: Activity of human CYP2D6 expressed in microsomes isolated from baculovirus infected insect cell assessed as enzyme-mediated compound formation treated with [14C]-rivoglitazone at 20 uM after 2 hrs by radio-HPLC/LC-MS/MS analysis in presence of NADPH-generating system and NADPH-generating system/SAM; type: ADME
[13] = tested on: Liver microsome; assay: Drug level in human liver microsomes treated with [14C]-rivoglitazone at 20 uM after 2 hrs by radio-HPLC/LC-MS/MS analysis in presence of NADPH-generating system and NADPH-generating system/SAM; type: ADME; how it was run: as §1
[14] = biological target: Cytochrome P450 2C19 (Homo sapiens, UniProt P33261); assay: Activity of human CYP2C19 expressed in microsomes isolated from baculovirus infected insect cell assessed as enzyme-mediated compound formation treated with [14C]-rivoglitazone at 20 uM after 2 hrs by radio-HPLC/LC-MS/MS analysis in presence of NADPH-generating system and NADPH-generating system/SAM; type: ADME; how it was run: as §2
[15] = tested on: Hepatocyte; assay: Drug level in human hepatocytes treated with [14C]-rivoglitazone at 30 uM after 3 hrs by radio-HPLC/LC-MS/MS analysis in presence of NADPH-generating system and NADPH-generating system/SAM; type: ADME, cell-based
[16] = Drug level in cynomolgus monkey liver microsomes treated with [14C]-rivoglitazone at 20 uM after 2 hrs by radio-HPLC/LC-MS/MS analysis in presence of NADPH-generating system and NADPH-generating system/SAM; type: ADME, Macaca fascicularis; how it was run: as §1

Cytochrome P450 2C19, sequence (P33261 whole entry): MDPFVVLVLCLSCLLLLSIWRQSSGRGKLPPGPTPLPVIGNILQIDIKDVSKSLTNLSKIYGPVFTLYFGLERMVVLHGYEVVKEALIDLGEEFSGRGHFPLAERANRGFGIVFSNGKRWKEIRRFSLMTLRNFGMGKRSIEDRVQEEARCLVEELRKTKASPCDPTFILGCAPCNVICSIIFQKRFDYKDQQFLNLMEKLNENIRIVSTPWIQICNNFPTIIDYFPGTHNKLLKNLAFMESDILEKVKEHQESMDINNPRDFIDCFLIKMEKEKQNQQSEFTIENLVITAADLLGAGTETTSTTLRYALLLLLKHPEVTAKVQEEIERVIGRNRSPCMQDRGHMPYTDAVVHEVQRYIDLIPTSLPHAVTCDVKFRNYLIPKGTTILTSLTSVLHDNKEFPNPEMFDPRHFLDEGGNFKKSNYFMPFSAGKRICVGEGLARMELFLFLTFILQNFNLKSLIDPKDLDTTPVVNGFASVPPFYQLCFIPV
Cytochrome P450 2C9, sequence (P11712 whole entry): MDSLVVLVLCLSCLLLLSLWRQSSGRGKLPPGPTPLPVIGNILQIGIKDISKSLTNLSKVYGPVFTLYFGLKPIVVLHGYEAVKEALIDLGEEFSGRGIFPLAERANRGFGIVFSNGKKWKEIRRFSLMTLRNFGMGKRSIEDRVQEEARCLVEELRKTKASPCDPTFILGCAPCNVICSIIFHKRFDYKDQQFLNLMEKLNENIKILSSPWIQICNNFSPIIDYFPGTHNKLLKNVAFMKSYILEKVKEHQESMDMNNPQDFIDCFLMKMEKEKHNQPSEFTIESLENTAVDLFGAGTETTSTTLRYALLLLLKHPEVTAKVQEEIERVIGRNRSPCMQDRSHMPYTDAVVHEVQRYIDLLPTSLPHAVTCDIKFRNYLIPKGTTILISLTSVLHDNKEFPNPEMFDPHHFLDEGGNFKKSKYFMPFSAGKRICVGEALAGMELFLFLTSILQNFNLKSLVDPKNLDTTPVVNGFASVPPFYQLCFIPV
Cytochrome P450 2D6, sequence (P10635 whole entry): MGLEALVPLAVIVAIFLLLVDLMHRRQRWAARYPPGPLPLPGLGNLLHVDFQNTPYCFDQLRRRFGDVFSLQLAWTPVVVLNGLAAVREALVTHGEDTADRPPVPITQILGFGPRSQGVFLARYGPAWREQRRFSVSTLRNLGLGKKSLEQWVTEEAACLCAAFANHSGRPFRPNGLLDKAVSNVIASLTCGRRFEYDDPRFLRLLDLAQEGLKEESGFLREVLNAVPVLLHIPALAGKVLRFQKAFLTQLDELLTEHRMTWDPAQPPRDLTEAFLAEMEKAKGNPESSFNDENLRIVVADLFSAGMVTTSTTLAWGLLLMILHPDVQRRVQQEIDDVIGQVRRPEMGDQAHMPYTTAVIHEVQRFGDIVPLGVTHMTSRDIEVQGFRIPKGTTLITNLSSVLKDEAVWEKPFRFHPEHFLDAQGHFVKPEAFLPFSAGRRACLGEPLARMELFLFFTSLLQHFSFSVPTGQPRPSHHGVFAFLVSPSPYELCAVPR
Cytochrome P450 3A4, sequence (P08684 whole entry): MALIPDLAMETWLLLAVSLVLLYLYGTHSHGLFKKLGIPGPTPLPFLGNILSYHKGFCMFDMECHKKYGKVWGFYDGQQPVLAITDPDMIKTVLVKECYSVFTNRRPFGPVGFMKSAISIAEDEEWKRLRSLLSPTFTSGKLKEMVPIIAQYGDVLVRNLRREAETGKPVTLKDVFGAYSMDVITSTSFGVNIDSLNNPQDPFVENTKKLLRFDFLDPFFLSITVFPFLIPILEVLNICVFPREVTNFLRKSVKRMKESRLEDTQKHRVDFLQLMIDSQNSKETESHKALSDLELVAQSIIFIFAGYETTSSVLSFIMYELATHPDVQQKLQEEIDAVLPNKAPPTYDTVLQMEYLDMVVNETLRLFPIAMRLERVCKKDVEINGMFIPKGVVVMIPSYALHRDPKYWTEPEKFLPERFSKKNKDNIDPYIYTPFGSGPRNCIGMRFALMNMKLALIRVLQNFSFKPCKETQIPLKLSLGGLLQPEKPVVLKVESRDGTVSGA
Cytochrome P450 3A5, sequence (P20815 whole entry): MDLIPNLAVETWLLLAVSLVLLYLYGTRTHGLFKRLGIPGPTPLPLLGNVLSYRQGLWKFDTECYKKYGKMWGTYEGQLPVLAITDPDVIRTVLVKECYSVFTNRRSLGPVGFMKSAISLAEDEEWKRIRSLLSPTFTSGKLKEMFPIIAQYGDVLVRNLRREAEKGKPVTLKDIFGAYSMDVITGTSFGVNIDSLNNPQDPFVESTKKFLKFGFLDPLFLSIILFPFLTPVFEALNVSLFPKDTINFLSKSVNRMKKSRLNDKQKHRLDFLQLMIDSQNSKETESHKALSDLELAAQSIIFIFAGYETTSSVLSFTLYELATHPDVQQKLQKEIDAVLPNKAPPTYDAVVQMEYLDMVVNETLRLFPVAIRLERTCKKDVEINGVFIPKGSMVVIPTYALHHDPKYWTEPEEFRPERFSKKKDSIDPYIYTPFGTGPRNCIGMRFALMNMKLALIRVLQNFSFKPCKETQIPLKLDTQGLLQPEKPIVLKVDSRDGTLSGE

Structure (SMILES): COc1ccc2nc(COc3ccc(CC4SC(=O)NC4=O)cc3)[nH]c2c1 (stereo unspecified)
- Drug metabolism [1]: metabolite_detected
- Drug metabolism [2]: metabolite_detected
- Drug metabolism [3]: metabolite_detected
- Drug metabolism [4]: metabolite_detected
- Drug metabolism [5]: metabolite_detected
- Drug metabolism [6]: metabolite_detected
- Drug metabolism [7]: metabolite_detected
- Drug metabolism [8]: metabolite_detected
- Drug metabolism [9]: metabolite_detected
- Retention_time [10]: 20.9 min
- Drug metabolism [11]: metabolite_detected
- Drug metabolism [12]: metabolite_detected
- Drug metabolism [13]: metabolite_detected
- Drug metabolism [14]: metabolite_detected
- Drug metabolism [15]: metabolite_detected
- Drug metabolism [16]: metabolite_detected

Source: ChEMBL document CHEMBL3526048, “In vitro metabolism of rivoglitazone, a novel peroxisome proliferator-activated receptor γ agonist, in rat, monkey, and human liver microsomes and freshly isolated hepatocytes” (Drug Metab Dispos, 2011)
